From ChEMBL document CHEMBL1153140, “Piperidyl amides as novel, potent and orally active mGlu5 receptor antagonists with anxiolytic-like activity” (Bioorg Med Chem Lett, 2010)
Values after ≈ are worked out from the molar mass of the structure shown. Active and inactive are the calls of the source. The calls are words filed in the database; no cut-off is given here.

Columns and labels:
[1] = Aqueous solubility at pH 6.8; type: physicochemical
In short: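 Solubility measured at pH 6.8 by a dissolution template potentiometric titration approach, expressed in mg/L.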

[2] = Intrinsic clearance in human liver microsomes; type: ADME, Microsome
[3] = Intrinsic clearance in rat liver microsomes; type: ADME, Microsome
[4] = target: T1, Metabotropic glutamate receptor 5 (Homo sapiens, UniProt P41594); assay: Antagonist activity at human mGluR5 assessed as inhibition of glutamate-induced elevation of intracellular calcium concentration; type: functional, cell-based
T1 sequence (P41594 whole entry): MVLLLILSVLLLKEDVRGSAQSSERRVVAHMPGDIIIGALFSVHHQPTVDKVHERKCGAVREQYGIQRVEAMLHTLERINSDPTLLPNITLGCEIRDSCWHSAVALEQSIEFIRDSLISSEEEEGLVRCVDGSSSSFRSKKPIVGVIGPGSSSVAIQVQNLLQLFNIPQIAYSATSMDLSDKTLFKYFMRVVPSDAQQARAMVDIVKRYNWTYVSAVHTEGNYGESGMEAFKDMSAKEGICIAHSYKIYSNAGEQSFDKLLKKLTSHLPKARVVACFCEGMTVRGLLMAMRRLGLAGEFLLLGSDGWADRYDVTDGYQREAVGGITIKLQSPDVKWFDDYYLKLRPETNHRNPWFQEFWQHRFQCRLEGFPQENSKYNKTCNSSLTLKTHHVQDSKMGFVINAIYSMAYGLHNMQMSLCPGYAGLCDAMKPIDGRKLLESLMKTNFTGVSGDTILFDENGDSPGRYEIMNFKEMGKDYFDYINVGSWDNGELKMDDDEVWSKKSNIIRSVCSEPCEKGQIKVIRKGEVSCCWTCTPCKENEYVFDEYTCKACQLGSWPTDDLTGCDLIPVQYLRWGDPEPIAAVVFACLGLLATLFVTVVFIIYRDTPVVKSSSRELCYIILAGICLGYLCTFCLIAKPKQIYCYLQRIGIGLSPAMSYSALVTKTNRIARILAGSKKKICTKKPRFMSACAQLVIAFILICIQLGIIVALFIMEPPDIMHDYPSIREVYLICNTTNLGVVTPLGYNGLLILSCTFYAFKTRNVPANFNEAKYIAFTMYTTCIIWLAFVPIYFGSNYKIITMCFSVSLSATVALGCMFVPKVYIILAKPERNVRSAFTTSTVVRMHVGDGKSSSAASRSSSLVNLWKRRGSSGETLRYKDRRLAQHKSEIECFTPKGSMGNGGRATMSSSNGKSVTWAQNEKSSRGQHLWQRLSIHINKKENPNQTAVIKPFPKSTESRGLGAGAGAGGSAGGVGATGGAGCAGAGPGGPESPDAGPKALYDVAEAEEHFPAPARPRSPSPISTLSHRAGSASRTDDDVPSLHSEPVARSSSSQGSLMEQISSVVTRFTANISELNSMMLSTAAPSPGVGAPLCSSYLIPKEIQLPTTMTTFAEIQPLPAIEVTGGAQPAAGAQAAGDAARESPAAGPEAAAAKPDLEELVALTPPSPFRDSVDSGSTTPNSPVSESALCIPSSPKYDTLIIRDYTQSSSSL

[5] = target: T1, Metabotropic glutamate receptor 5; assay: Antagonist activity at human mGluR5 assessed as inhibition of quisqualate-induced intracellular inositol phosphate accumulation; type: functional, cell-based
Rattus norvegicus [6] = assay: Anxiolytic-like activity in water-deprived rat assessed as increase in electrical shock-stimulated lick at 3 mg/kg, po administered 1 hr before test by Vogel conflict test; type: functional, organism-based; design: dose 3 mg/kg
Rattus norvegicus [7] = species: Rattus norvegicus; assay: Anxiolytic-like activity in rat assessed as reduction in electric foot shock-induced fear-potentiation startle; type: functional, organism-based
In short: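 Rats fear-conditioned by 20 pairings of light (5 s) with footshock (0.5 mA, 0.5 s) on two successive days. On day 3, oral dosing (3–30 mg/kg, n = 10/group). 1 h later, startle to a noise burst measured with and without light, 12 presentations each; FPS taken as the difference. Multifactorial ANOVA with Dunnett post-hoc.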

Brain = assay: Drug level in rat brain at 2 mg/kg; type: ADME, organism-based; design: dose 2 mg/kg; conditions: in vivo
In short: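 In a fear-potentiated startle run at 0.08–30 mg/kg po, rats were sacrificed immediately after testing. Brains were removed and drug concentration measured by HPLC, reported as mean ± SEM per dose group.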

[8] = target: Metabotropic glutamate receptor 1 (Homo sapiens, UniProt Q13255); assay: Inhibition of human mGluR1
[9] = target: Metabotropic glutamate receptor 2 (Homo sapiens, UniProt Q14416); assay: Inhibition of human mGluR2
Sequence of Metabotropic glutamate receptor 2 (Q14416 whole entry): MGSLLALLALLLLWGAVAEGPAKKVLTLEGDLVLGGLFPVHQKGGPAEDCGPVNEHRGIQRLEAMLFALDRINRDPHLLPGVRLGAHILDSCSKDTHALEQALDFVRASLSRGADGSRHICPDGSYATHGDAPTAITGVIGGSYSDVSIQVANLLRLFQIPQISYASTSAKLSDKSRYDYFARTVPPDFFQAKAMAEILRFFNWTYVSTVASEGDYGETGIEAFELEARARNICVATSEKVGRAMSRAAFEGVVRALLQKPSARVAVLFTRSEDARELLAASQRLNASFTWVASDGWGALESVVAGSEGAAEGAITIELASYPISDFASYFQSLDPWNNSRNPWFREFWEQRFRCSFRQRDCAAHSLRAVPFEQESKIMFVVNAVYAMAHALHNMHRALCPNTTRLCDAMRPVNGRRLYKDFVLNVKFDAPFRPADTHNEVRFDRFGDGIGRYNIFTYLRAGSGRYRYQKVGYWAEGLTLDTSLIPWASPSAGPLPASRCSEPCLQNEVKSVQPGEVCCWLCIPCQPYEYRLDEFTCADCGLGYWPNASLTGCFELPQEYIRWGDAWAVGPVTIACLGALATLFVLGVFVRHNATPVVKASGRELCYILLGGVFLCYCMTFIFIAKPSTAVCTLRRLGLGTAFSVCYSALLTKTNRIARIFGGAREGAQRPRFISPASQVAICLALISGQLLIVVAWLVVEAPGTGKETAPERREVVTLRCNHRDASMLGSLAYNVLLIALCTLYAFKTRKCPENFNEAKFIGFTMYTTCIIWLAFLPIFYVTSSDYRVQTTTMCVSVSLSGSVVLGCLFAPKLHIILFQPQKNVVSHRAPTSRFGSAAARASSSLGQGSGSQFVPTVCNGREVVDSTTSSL

[10] = target: Metabotropic glutamate receptor 7 (Homo sapiens, UniProt Q14831); assay: Inhibition of human mGluR7
Sequence of Metabotropic glutamate receptor 7 (Q14831 whole entry): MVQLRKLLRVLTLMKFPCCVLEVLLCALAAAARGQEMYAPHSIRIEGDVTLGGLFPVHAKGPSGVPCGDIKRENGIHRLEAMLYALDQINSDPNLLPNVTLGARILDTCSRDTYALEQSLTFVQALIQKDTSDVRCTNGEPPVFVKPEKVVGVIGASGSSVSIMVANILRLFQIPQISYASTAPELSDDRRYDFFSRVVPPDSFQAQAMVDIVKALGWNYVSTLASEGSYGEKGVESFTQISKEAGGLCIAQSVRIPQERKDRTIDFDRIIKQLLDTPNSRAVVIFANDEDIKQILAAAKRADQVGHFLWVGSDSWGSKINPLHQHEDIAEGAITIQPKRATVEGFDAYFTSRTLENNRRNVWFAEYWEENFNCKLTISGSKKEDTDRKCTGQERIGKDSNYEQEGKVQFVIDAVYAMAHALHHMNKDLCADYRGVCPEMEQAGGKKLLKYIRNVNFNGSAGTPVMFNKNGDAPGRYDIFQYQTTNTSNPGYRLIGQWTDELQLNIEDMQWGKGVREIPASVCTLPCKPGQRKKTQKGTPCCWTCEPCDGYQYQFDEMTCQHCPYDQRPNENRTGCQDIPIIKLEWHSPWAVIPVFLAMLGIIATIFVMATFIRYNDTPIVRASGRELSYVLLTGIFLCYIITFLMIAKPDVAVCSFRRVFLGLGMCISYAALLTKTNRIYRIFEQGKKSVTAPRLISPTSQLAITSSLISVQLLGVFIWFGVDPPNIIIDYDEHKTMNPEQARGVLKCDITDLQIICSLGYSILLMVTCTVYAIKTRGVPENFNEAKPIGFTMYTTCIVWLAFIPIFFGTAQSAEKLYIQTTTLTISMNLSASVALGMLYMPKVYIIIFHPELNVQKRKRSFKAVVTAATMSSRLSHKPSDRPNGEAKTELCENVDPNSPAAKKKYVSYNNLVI

Glutamate NMDA receptor = assay: Displacement of radioligand from glutamate and glycine binding site of NMDA receptor in rat brain membrane; type: cell membranes
In short: (§1)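 Radioligand displacement in rat brain membranes: AMPA (glutamate site), kainate (glutamate site) and NMDA (glutamate and glycine sites).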

[11] = Displacement of radioligand from glutamate binding site of AMPA receptor in rat brain membrane; type: cell membranes; in short: as §1
[12] = Displacement of radioligand from glutamate binding site of kinate receptor in rat brain membrane; type: cell membranes; in short: as §1
[13] = Second elimination Half life in Sprague-Dawley rat at 10 umol/kg, iv; type: ADME, organism-based; conditions: in vivo, read-out: beta t1/2 (converted)
In short: (§2)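 Single iv bolus of 10 µmol/kg in Sprague-Dawley rats, n = 3 per group. Plasma concentration-time profile analysed for AUC, clearance, first and second elimination half-lives, MRT and Vss. Brain/plasma AUC ratio also determined.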

[14] = target: Metabotropic glutamate receptor 5 (Rattus norvegicus, UniProt P31424); assay: Displacement of [3H]ABP688 from mGluR5 in rat brain cortex; type: tissue-based
Sequence of Metabotropic glutamate receptor 5 (Rattus norvegicus, UniProt P31424) (P31424 whole entry): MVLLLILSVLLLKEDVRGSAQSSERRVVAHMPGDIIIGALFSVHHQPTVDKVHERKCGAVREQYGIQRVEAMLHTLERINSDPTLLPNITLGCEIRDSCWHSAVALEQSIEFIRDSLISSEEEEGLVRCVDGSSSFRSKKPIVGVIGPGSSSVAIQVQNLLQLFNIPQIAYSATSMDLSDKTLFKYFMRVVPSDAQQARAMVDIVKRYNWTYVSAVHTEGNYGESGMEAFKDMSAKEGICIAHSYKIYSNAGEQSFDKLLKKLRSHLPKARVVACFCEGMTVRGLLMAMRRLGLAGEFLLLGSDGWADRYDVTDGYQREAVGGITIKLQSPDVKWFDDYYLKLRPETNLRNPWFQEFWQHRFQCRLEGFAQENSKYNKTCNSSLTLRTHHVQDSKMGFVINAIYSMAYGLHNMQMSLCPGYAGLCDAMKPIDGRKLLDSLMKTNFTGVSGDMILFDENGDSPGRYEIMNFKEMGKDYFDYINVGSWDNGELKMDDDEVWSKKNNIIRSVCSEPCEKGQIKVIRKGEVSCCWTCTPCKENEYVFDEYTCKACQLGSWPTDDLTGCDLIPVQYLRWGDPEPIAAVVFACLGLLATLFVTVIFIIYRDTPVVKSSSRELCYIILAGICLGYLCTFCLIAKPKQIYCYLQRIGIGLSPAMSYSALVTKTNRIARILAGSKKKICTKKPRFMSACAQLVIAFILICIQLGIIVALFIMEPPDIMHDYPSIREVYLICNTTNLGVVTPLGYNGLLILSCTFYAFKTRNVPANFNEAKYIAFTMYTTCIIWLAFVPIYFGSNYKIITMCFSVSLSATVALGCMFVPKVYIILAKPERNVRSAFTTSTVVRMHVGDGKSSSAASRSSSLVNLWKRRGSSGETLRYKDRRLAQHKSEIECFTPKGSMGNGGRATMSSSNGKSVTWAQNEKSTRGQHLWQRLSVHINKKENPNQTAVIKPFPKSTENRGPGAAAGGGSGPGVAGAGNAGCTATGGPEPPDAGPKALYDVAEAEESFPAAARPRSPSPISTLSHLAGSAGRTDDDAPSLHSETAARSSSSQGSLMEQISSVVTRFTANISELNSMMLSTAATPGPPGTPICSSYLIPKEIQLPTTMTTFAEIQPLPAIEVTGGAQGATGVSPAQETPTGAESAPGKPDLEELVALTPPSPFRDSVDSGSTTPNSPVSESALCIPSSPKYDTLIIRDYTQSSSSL

[15] = target: T1, Metabotropic glutamate receptor 5; assay: Displacement of [3H]ABP688 from human recombinant mGluR5 expressed in CHO cells; type: cell-based
[16] = Cmax in Sprague-Dawley rat at 30 umol/kg, po; type: ADME, organism-based; design: dose 30 umol/kg, route oral; conditions: in vivo
In short: (§3)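 Sprague-Dawley rats (n = 3/group) dosed orally once at 30 µmol/kg. Plasma Cmax, Tmax and AUC determined.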

[17] = Tmax in Sprague-Dawley rat at 30 umol/kg, po; type: ADME, organism-based; conditions: in vivo; in short: as §3
[18] = AUC in Sprague-Dawley rat at 30 umol/kg, po; type: ADME, organism-based; conditions: plasma; in short: as §3
[19] = Oral bioavailability in Sprague-Dawley rat at 30 umol/kg; type: ADME, organism-based; conditions: in vivo; in short: as §3
[20] = Ratio of drug level in brain to plasma in Sprague-Dawley rat at 30 umol/kg, po; type: ADME
In short: (§4)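 Single-dose pharmacokinetic study in Sprague-Dawley rats, n = 3 per group, given one oral or one iv bolus dose. Drug concentrations were followed over time in plasma and brain. The ratio is the brain AUC divided by the plasma AUC.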

[21] = First elimination Half life in Sprague-Dawley rat at 10 umol/kg, iv; type: ADME, organism-based; conditions: in vivo, read-out: beta t1/2 (converted); in short: as §2
[22] = Mean retention time in Sprague-Dawley rat at 10 umol/kg, iv; type: ADME, organism-based; conditions: in vivo; in short: as §2
[23] = Clearance in Sprague-Dawley rat at 10 umol/kg, iv; type: ADME, organism-based; conditions: in vivo; in short: as §2
[24] = Volume of distribution at steady state in Sprague-Dawley rat at 10 umol/kg, iv; type: ADME, organism-based; conditions: in vivo, read-out: Vdss; in short: as §2
[25] = AUC in Sprague-Dawley rat at 10 umol/kg, iv; type: ADME, organism-based; conditions: plasma; in short: as §2
[26] = Ratio of drug level in brain to plasma in Sprague-Dawley rat at 10 umol/kg, iv; type: ADME; in short: as §4
Mus musculus = assay: Anxiolytic-like activity in mouse assessed as reduction of stress-induced hyperthermia at 3 to 10 mg/kg, po; type: functional, organism-based
Rattus norvegicus [27] = assay: Anxiolytic-like activity in water-deprived rat assessed as increase in electrical shock-stimulated lick at 10 to 30 mg/kg, po administered 1 hr before test by Vogel conflict test; type: functional, organism-based

CC[C@H]1CCCN(C(=O)c2cnc(Nc3ccc(C)nc3)c(Cl)c2)C1
solubility [1]: < 3 µg/mL | microsomal CLint [2]: 174 µL/min/mg | microsomal CLint [3]: 687 µL/min/mg

COc1cc(C(=O)N2CCCCC2)cnc1Nc1ccc(Cl)cc1
IC50 [4]: 2100 nM

O=C(c1ccc(Nc2ccc(Cl)cc2)nc1)N1CCCCCCC1
IC50 [4]: 2300 nM

CC1CCCN(C(=O)c2cc(Nc3ccc(Cl)cc3)[nH]n2)C1 (configuration not stated)
IC50 [4]: > 10000 nM

CCCC1CCCCN1C(=O)c1cnc(Nc2ccc(C)nc2)c(Cl)c1 (racemic)
IC50 [4]: 90 nM | IC50 [5]: 16 nM | solubility [1]: < 3 µg/mL | microsomal CLint [2]: 224 µL/min/mg | microsomal CLint [3]: 885 µL/min/mg

O=C(c1ccc(Nc2ccccc2Cl)nc1)N1CCCCC1
IC50 [4]: > 10000 nM

CC1CCN(C(=O)c2ccc(Nc3ccc(Cl)cc3)nc2)CC1
IC50 [4]: 2300 nM

CC1CCCN(C(=O)c2ccc(Nc3ccc(Cl)cc3)nn2)C1 (configuration not stated)
IC50 [4]: 720 nM

O=C(c1ccc(Nc2ccc(Cl)cc2)nc1)N1CCCC1
IC50 [4]: 5400 nM

O=C(c1cnc(Nc2ccc(Cl)cc2)cn1)N1CCCCC1
IC50 [4]: > 10000 nM

Cc1ccc(Nc2ncc(C(=O)N3CCCC(C)C3)cc2Cl)cn1 (racemic)
microsomal CLint [2]: 60 µL/min/mg | microsomal CLint [3]: 38 µL/min/mg

CC[C@@H]1CCCCN1C(=O)c1cnc(Nc2ccc(C)nc2)c(Cl)c1
Activity (Rattus norvegicus [6]): inactive | Activity (Rattus norvegicus [7]): Dose-dependent effect | Drug uptake (Brain): 127 pmol/g | IC50 [8]: > 10000 nM | IC50 [9]: > 10000 nM | IC50 [10]: > 10000 nM | IC50 (Glutamate NMDA receptor): > 10000 nM | IC50 [11]: > 10000 nM | IC50 [12]: > 10000 nM | half-life [13]: 54 min | Ki [14]: 30 nM | IC50 [4]: 32 nM | IC50 [5]: 36 nM | solubility [1]: 58 µg/mL (≈ 162 µM) | microsomal CLint [2]: 89 µL/min/mg | microsomal CLint [3]: 87 µL/min/mg | Ki [15]: 38 nM | Cmax [16]: 1230 nM | Tmax [17]: 15 min | AUC [18]: 7.23 µM·h | bioavailability [19]: 54% | Kp [20]: 1.3 | half-life [21]: 18 min | MRT [22]: 54 min | clearance [23]: 37.2 mL/min/kg | Vd [24]: 2 L/kg | AUC [25]: 4.48 µM·h | Kp [26]: 1.36 | Activity (Mus musculus): Active | Activity (Rattus norvegicus [27]): Active

CC1CCCN(C(=O)c2ccc(Oc3ccc(Cl)cc3)nc2)C1 (configuration not stated)
IC50 [4]: > 10000 nM

CC1CCCN(C(=O)c2cnc(Nc3ccc(Cl)cc3)c(Cl)c2)C1 (configuration not stated)
IC50 [4]: 95 nM

CCC1CCCN(C(=O)c2cnc(Nc3ccc(C)nc3)c(Cl)c2)C1 (racemic)
solubility [1]: 15 µg/mL (≈ 41.8 µM) | microsomal CLint [2]: 171 µL/min/mg | microsomal CLint [3]: 417 µL/min/mg

Cc1cccc(Nc2ccc(C(=O)N3CCCCC3)cn2)n1
IC50 [4]: > 10000 nM

COc1ccc(Nc2ccc(C(=O)N3CCCCC3)cn2)cc1
IC50 [4]: 1800 nM

CC1CCCN(C(=O)c2ccc(Nc3ccc(Cl)cc3)cc2)C1 (configuration not stated)
IC50 [4]: 1600 nM

CC1CCCCN1C(=O)c1ccc(Nc2ccc(Cl)cc2)nc1 (racemic)
IC50 [4]: 430 nM

CC[C@@H]1CCCN(C(=O)c2cnc(Nc3ccc(C)nc3)c(Cl)c2)C1
solubility [1]: 95 µg/mL (≈ 265 µM) | microsomal CLint [2]: 322 µL/min/mg | microsomal CLint [3]: 643 µL/min/mg

O=C(c1ccc(NC2CCCCC2)nc1)N1CCCCC1
IC50 [4]: > 10000 nM

Cc1ccc(Nc2ncc(C(=O)N3CCCC[C@@H]3C)cc2Cl)cn1
IC50 [4]: 1400 nM | solubility [1]: 499 µg/mL (≈ 1450 µM) | microsomal CLint [2]: 39 µL/min/mg | microsomal CLint [3]: 68 µL/min/mg

O=C(c1ccc(Nc2ccc(Cl)cc2)nc1)N1CCCCC1
IC50 [4]: 310 nM

O=C(NC1CCCCC1)c1ccc(Nc2ccc(Cl)cc2)nc1
IC50 [4]: > 10000 nM

CC[C@H]1CCCCN1C(=O)c1cnc(Nc2ccc(C)nc2)c(Cl)c1
IC50 [4]: 390 nM | IC50 [5]: 360 nM | solubility [1]: 56 µg/mL (≈ 156 µM) | microsomal CLint [2]: 216 µL/min/mg | microsomal CLint [3]: 190 µL/min/mg

CN(c1ccc(Cl)cc1)c1ccc(C(=O)N2CCCCC2)cn1
IC50 [4]: > 10000 nM

CC1CCCN(C(=O)c2cnc(Nc3ccc(Cl)cc3)nc2)C1 (configuration not stated)
IC50 [4]: 980 nM

O=C(c1ccc(Nc2ccc(F)cc2)nc1)N1CCCCC1
IC50 [4]: 2300 nM

Cc1ccc(Nc2ncc(C(=O)N3CCCCC3)cc2Cl)cn1
solubility [1]: 150 µg/mL (≈ 453 µM) | microsomal CLint [2]: 33 µL/min/mg | microsomal CLint [3]: 48 µL/min/mg

CC1CCCN(C(=O)c2ccc(Nc3ccc(Cl)cc3)nc2)C1 (racemic)
IC50 [4]: 530 nM

O=C(c1ccc(Nc2cccc(Cl)c2)nc1)N1CCCCC1
IC50 [4]: > 10000 nM

O=C(c1ccc(Nc2ccc(Cl)cn2)nc1)N1CCCCC1
IC50 [4]: 10000 nM

Cc1ccc(Nc2ncc(C(=O)N3CCCC[C@H]3C)cc2Cl)cn1
IC50 [4]: 240 nM | IC50 [5]: 430 nM | solubility [1]: 216 µg/mL (≈ 626 µM) | microsomal CLint [2]: 44 µL/min/mg | microsomal CLint [3]: 73 µL/min/mg

CCC1CCCCN1C(=O)c1cnc(Nc2ccc(C)nc2)c(Cl)c1 (racemic)
IC50 [4]: 110 nM | IC50 [5]: 90 nM | solubility [1]: 122 µg/mL (≈ 340 µM) | microsomal CLint [2]: 138 µL/min/mg | microsomal CLint [3]: 220 µL/min/mg

O=C(c1ccc(Nc2ccccc2)nc1)N1CCCCC1
IC50 [4]: 10000 nM

Cc1ccc(Nc2ccc(C(=O)N3CCCCC3)cn2)cn1
IC50 [4]: 420 nM

O=C(c1ccc(Nc2ccc(Cl)cc2)nc1)N1CCCCCC1
IC50 [4]: 250 nM

Cc1ccc(Nc2ccc(C(=O)N3CCCCC3)cn2)cc1
IC50 [4]: 2300 nM

O=C(c1ccc(Nc2ccc(Cl)c(Cl)c2)nc1)N1CCCCC1
IC50 [4]: > 10000 nM

CCN(CC)C(=O)c1ccc(Nc2ccc(Cl)cc2)nc1
IC50 [4]: 460 nM

CCCCC1CCCCN1C(=O)c1cnc(Nc2ccc(C)nc2)c(Cl)c1 (racemic)
IC50 [4]: 136 nM | IC50 [5]: 5 nM | solubility [1]: < 3 µg/mL | microsomal CLint [2]: 227 µL/min/mg | microsomal CLint [3]: 637 µL/min/mg
